Reference: ChEMBL document CHEMBL2331324, “Synthesis and biological evaluation of guanidino analogues of roscovitine” (Eur J Med Chem, 2013)

Experiments:
[1] = molecular target: Mitogen-activated protein kinase 9 (Homo sapiens) (UniProt P45984); assay: Inhibition of recombinant JNK2 (unknown origin) assessed as residual activity using [gamma-33P]ATP as substrate at 1 uM
Summary of the method: (§1)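 Selectivity panel run under previously published conditions. Screened at 1 μM in duplicate. Reactions started with [γ-33P]ATP (800 cpm/pmol) at 5, 20 or 50 μM, chosen to be at or below each enzyme's ATP Km. Stopped with phosphoric acid, spotted onto P81 filters. Result expressed as residual kinase activity.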

[2] = molecular target: Death-associated protein kinase 1 (Homo sapiens) (UniProt P53355); assay: Inhibition of recombinant DAPK1 (unknown origin) assessed as residual activity using [gamma-33P]ATP as substrate at 1 uM
Summary of the method: (§2)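 Recombinant kinase panel screened at 1 µM in duplicate. Reactions started with [γ-33P]ATP (800 cpm/pmol) at 5, 20 or 50 µM, chosen to sit at or below each enzyme's ATP Km. Stopped with phosphoric acid and spotted onto P81 filters. Result given as residual kinase activity.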

[3] = molecular target: Angiopoietin-1 receptor (Homo sapiens) (UniProt Q02763); assay: Inhibition of recombinant TIE2 (unknown origin) assessed as residual activity using [gamma-33P]ATP as substrate at 1 uM
Summary of the method: (§3)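 Kinase panel screen with each compound at 1 µM, in duplicate. Reactions were started with [γ-33P]ATP (800 cpm/pmol) at 5, 20 or 50 µM, chosen per enzyme to be at or below its ATP Km. Reactions were stopped with phosphoric acid and spotted onto P81 filters. Results are given as residual kinase activity.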

[4] = molecular target: Receptor-interacting serine/threonine-protein kinase 2 (Homo sapiens) (UniProt O43353); assay: Inhibition of recombinant RIPK2 (unknown origin) assessed as residual activity using [gamma-33P]ATP as substrate at 1 uM; summary of the method: as §1
[5] = molecular target: Ephrin type-A receptor 4 (Homo sapiens) (UniProt P54764); assay: Inhibition of recombinant EPH-A4 (unknown origin) assessed as residual activity using [gamma-33P]ATP as substrate at 1 uM; summary of the method: as §2
[6] = molecular target: Tyrosine-protein kinase Lck (Homo sapiens) (UniProt P06239); assay: Inhibition of recombinant LCK (unknown origin) assessed as residual activity using [gamma-33P]ATP as substrate at 1 uM; summary of the method: as §1
Sequence of Tyrosine-protein kinase Lck (Homo sapiens) (P06239 2-509 limits assumed): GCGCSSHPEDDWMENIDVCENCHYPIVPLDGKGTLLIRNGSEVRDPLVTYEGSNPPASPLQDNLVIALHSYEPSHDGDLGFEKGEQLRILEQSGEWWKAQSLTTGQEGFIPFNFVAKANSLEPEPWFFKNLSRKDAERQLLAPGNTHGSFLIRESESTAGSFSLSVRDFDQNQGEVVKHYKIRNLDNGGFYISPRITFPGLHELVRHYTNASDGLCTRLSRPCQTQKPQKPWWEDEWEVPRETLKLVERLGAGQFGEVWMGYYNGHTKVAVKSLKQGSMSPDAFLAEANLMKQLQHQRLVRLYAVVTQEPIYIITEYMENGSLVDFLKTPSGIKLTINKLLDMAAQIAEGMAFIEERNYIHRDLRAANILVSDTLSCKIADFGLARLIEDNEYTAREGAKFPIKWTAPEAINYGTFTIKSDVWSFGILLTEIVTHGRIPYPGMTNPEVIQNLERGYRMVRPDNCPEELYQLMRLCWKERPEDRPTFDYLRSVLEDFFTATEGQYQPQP

[7] = molecular target: Serine/threonine-protein kinase 33 (Homo sapiens) (UniProt Q9BYT3); assay: Inhibition of recombinant STK33 (unknown origin) assessed as residual activity using [gamma-33P]ATP as substrate at 1 uM; summary of the method: as §3
MCF7 = assay: Cytotoxicity against human MCF7 cells assessed as inhibition of cell viability after 72 hrs by calcien AM dye based fluorescence analysis; type: functional; conditions: MCF7, 72 h
Summary of the method: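 MCF7 cells grown in DMEM with 10% FBS, 2 mM glutamine, penicillin and streptomycin at 37 °C and 5% CO2. About 10,000 cells per well, left 4 h, then a concentration range added in triplicate, DMSO ≤0.5% final. After 72 h, 1 µg/ml calcein AM (final) for 1 h; fluorescence read at 485/538 nm. Viability given as % of control; IC50 read graphically from dose-response curves; mean of ≥3 independent experiments.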

[8] = molecular target: Ephrin type-B receptor 2 (Homo sapiens) (UniProt P29323); assay: Inhibition of recombinant EPH-B2 (unknown origin) assessed as residual activity using [gamma-33P]ATP as substrate at 1 uM; summary of the method: as §2
[9] = molecular target: Serine/threonine-protein kinase BRSK1 (Homo sapiens) (UniProt Q8TDC3); assay: Inhibition of recombinant BRSK1 (unknown origin) assessed as residual activity using [gamma-33P]ATP as substrate at 1 uM; summary of the method: as §2
[10] = molecular target: Ribosomal protein S6 kinase alpha-5 (Homo sapiens) (UniProt O75582); assay: Inhibition of recombinant MSK1 (unknown origin) assessed as residual activity using [gamma-33P]ATP as substrate at 1 uM; summary of the method: as §1
Sequence of Ribosomal protein S6 kinase alpha-5 (Homo sapiens) (O75582 whole entry, looked up): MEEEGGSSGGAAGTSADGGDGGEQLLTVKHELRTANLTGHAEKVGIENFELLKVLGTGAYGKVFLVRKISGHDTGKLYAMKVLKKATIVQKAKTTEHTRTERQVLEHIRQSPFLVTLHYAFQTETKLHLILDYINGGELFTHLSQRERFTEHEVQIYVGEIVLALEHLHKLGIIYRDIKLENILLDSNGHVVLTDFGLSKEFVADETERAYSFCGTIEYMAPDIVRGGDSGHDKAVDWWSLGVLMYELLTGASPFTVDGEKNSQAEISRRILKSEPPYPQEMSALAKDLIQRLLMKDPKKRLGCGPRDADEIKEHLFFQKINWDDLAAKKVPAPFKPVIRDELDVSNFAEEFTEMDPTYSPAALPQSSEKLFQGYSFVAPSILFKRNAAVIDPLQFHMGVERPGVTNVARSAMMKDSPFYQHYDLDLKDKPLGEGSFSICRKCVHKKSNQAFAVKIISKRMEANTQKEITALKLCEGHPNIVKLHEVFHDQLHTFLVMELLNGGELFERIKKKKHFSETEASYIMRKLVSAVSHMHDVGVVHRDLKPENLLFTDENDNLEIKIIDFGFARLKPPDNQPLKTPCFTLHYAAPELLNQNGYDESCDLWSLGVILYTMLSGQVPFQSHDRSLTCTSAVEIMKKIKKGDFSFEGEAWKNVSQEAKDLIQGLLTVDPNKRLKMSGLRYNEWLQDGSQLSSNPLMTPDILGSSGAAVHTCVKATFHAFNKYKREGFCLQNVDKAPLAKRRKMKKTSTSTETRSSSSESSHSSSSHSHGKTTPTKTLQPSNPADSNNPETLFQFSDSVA

[11] = molecular target: Serine/threonine-protein kinase MARK2 (Homo sapiens) (UniProt Q7KZI7); assay: Inhibition of recombinant MARK2 (unknown origin) assessed as residual activity using [gamma-33P]ATP as substrate at 1 uM; summary of the method: as §1
Sequence of Serine/threonine-protein kinase MARK2 (Homo sapiens) (Q7KZI7 whole entry): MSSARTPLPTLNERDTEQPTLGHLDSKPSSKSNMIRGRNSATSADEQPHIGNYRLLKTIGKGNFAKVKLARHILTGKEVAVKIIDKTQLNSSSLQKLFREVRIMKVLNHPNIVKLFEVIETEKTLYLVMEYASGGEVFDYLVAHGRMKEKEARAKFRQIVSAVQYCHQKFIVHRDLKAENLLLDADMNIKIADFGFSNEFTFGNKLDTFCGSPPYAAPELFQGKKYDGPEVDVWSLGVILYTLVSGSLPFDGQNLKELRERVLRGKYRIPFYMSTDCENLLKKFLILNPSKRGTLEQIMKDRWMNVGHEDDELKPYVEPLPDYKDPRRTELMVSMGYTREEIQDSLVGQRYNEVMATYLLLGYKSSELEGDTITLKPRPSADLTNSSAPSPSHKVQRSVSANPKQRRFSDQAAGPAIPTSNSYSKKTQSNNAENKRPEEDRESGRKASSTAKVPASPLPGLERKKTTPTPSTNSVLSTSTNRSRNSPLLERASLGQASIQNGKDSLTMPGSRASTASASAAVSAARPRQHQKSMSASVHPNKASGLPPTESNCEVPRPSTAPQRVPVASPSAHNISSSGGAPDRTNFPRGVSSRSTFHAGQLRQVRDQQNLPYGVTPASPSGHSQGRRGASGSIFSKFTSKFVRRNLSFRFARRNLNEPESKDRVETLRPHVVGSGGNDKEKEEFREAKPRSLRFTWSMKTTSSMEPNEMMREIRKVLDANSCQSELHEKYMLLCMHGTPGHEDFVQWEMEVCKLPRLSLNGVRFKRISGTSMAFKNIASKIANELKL

[12] = molecular target: Homeodomain-interacting protein kinase 1 (Homo sapiens) (UniProt Q86Z02); assay: Inhibition of recombinant HIPK1 (unknown origin) assessed as residual activity using [gamma-33P]ATP as substrate at 1 uM; summary of the method: as §2
[13] = molecular target: Maternal embryonic leucine zipper kinase (Homo sapiens) (UniProt Q14680); assay: Inhibition of recombinant MELK (unknown origin) assessed as residual activity using [gamma-33P]ATP as substrate at 1 uM; summary of the method: as §1
[14] = molecular target: Proto-oncogene tyrosine-protein kinase Src (Homo sapiens) (UniProt P12931); assay: Inhibition of recombinant SRC (unknown origin) assessed as residual activity using [gamma-33P]ATP as substrate at 1 uM; summary of the method: as §3
[15] = molecular target: Inhibitor of nuclear factor kappa-B kinase subunit epsilon (Homo sapiens) (UniProt Q14164); assay: Inhibition of recombinant IKKepsilon (unknown origin) assessed as residual activity using [gamma-33P]ATP as substrate at 1 uM; summary of the method: as §2
[16] = molecular target: Serine/threonine-protein kinase tousled-like 1 (Homo sapiens) (UniProt Q9UKI8); assay: Inhibition of recombinant TLK1 (unknown origin) assessed as residual activity using [gamma-33P]ATP as substrate at 1 uM; summary of the method: as §3
[17] = molecular target: Serine/threonine-protein kinase N2 (Homo sapiens) (UniProt Q16513); assay: Inhibition of recombinant PRK2 (unknown origin) assessed as residual activity using [gamma-33P]ATP as substrate at 1 uM; summary of the method: as §1
Sequence of Serine/threonine-protein kinase N2 (Homo sapiens) (Q16513 whole entry, looked up): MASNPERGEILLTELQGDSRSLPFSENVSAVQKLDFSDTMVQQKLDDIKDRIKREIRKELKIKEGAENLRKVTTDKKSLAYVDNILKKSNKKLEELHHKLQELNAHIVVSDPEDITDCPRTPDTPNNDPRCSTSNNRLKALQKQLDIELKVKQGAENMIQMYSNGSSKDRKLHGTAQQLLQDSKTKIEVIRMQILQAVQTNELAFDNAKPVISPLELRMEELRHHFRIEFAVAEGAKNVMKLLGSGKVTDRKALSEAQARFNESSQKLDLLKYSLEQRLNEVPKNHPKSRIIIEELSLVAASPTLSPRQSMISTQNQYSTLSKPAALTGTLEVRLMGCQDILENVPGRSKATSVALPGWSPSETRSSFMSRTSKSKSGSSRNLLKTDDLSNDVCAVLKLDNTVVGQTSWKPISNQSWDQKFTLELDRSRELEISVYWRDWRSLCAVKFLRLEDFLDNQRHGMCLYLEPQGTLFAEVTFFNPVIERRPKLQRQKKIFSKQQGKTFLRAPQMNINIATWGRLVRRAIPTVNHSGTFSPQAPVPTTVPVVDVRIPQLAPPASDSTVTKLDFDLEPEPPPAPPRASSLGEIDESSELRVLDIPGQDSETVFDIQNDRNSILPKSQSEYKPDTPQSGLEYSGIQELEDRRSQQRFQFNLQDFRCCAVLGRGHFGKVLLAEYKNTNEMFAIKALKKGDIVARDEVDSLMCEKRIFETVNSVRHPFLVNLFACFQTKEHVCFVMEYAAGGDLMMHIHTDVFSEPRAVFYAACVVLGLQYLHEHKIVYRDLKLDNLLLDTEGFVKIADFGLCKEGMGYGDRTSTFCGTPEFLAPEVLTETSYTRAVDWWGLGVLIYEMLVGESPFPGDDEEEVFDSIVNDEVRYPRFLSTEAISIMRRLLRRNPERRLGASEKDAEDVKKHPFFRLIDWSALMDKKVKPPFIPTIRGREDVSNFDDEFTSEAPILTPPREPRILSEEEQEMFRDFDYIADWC

[18] = molecular target: Serine/threonine-protein kinase pim-1 (Homo sapiens) (UniProt P11309); assay: Inhibition of recombinant PIM1 (unknown origin) assessed as residual activity using [gamma-33P]ATP as substrate at 1 uM; summary of the method: as §1
Sequence of Serine/threonine-protein kinase pim-1 (Homo sapiens) (P11309 whole entry, looked up): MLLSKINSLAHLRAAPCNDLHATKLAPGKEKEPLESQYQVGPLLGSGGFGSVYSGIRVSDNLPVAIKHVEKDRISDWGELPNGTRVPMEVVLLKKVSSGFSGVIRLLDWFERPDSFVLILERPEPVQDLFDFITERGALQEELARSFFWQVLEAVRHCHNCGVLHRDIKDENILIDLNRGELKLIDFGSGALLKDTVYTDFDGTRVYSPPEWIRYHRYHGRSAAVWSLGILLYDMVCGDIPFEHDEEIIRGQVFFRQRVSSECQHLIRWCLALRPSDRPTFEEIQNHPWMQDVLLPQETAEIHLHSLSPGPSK

[19] = molecular target: Serine/threonine-protein kinase TBK1 (Homo sapiens) (UniProt Q9UHD2); assay: Inhibition of recombinant TBK1 (unknown origin) assessed as residual activity using [gamma-33P]ATP as substrate at 1 uM; summary of the method: as §3
[20] = molecular target: Mitogen-activated protein kinase kinase kinase 11 (Homo sapiens) (UniProt Q16584); assay: Inhibition of recombinant MLK3 (unknown origin) assessed as residual activity using [gamma-33P]ATP as substrate at 1 uM; summary of the method: as §1
[21] = molecular target: Protein-tyrosine kinase 6 (Homo sapiens) (UniProt Q13882); assay: Inhibition of recombinant BRK (unknown origin) assessed as residual activity using [gamma-33P]ATP as substrate at 1 uM; summary of the method: as §2
[22] = molecular target: Mitogen-activated protein kinase kinase kinase kinase 2 (Homo sapiens) (UniProt Q12851); assay: Inhibition of recombinant GCK (unknown origin) assessed as residual activity using [gamma-33P]ATP as substrate at 1 uM; summary of the method: as §2
[23] = molecular target: Ribosomal protein S6 kinase alpha-1 (Homo sapiens) (UniProt Q15418); assay: Inhibition of recombinant RSK1 (unknown origin) assessed as residual activity using [gamma-33P]ATP as substrate at 1 uM; summary of the method: as §3
[24] = molecular target: Glycogen synthase kinase-3 beta (Homo sapiens) (UniProt P49841); assay: Inhibition of recombinant GSK3b (unknown origin) assessed as residual activity using [gamma-33P]ATP as substrate at 1 uM; summary of the method: as §2
[25] = molecular target: Tyrosine-protein kinase ABL1 (Homo sapiens) (UniProt P00519); assay: Inhibition of recombinant ABL (unknown origin) assessed as residual activity using [gamma-33P]ATP as substrate at 1 uM; summary of the method: as §2
Sequence of Tyrosine-protein kinase ABL1 (Homo sapiens) (P00519 whole entry): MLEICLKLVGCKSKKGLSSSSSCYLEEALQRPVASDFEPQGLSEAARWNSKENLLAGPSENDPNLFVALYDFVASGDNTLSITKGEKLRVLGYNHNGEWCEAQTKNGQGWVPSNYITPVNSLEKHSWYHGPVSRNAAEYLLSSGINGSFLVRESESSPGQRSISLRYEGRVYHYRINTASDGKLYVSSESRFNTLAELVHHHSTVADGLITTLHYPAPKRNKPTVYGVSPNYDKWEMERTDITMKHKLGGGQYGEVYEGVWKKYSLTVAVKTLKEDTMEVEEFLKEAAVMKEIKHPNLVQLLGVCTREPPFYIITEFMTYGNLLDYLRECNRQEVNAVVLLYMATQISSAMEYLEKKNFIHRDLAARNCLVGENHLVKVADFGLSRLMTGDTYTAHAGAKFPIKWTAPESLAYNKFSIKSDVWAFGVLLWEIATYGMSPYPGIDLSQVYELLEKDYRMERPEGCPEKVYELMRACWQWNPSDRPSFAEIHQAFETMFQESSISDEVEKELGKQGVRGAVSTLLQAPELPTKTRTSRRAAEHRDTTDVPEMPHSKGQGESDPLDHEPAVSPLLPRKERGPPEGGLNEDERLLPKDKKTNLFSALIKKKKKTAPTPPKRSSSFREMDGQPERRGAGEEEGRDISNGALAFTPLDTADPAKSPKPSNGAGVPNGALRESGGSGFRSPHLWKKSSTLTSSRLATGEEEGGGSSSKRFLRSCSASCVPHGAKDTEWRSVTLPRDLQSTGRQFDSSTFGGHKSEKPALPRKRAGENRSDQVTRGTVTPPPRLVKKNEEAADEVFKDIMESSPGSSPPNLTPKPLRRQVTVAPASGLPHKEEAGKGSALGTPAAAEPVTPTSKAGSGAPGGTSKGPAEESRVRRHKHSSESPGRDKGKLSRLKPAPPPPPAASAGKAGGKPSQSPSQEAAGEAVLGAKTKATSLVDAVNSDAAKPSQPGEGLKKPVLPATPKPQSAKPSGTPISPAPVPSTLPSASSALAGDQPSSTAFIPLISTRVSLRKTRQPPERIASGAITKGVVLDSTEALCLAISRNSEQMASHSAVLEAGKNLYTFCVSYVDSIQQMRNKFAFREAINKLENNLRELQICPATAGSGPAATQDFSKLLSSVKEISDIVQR

Sequence of Mitogen-activated protein kinase 9 (Homo sapiens) (P45984 whole entry, looked up): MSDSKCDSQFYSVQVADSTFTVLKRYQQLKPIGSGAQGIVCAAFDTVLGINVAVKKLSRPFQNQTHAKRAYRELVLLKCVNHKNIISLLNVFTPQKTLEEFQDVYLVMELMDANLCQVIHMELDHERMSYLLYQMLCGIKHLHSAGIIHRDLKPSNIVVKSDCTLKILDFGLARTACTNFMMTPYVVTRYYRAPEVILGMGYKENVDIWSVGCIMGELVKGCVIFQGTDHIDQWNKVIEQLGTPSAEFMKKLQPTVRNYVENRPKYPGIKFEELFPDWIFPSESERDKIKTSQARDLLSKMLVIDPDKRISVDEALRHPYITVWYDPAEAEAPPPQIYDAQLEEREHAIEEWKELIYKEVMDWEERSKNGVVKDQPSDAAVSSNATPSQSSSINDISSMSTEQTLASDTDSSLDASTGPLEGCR

SMILES | Activity [1] [%] | Activity [2] [%] | Activity [3] [%] | Activity [4] [%] | Activity [5] [%] | Activity [6] [%] | Activity [7] [%] | IC50 (MCF7) [µM] | Activity [8] [%] | Activity [9] [%] | Activity [10] [%] | Activity [11] [%] | Activity [12] [%] | Activity [13] [%] | Activity [14] [%] | Activity [15] [%] | Activity [16] [%] | Activity [17] [%] | Activity [18] [%] | Activity [19] [%] | further results
CC[C@@H](CO)Nc1nc(NC(=N)N)c2ncn(C(C)C)c2n1 | 73 | 36 | 40 | 76 | 41 | 12 | 9 | 1.6 | 2 | 45 | 38 | 62 | 11 | 19 | 6 | 52 | 9 | 84 | 71 | 90 | Activity [20]: 37%; Activity [21]: 44%; Activity [22]: 10%; Activity [23]: 12%; Activity [24]: 28%; Activity [25]: 6%
CC[C@H](CO)Nc1nc(NC(=N)N)c2ncn(C(C)C)c2n1 | 85 | 54 | 39 | 72 | 22 | 13 | 11 | 4.5 | 2 | 44 | 46 | 45 | 15 | 27 | 22 | 66 | 9 | 85 | 85 | 92 | Activity [20]: 37%; Activity [21]: 50%; Activity [22]: 15%; Activity [23]: 18%; Activity [24]: 37%; Activity [25]: 5%
